These results are taken from publication PMC5393272 (Nature chemical biology, 2016).

In assay [1] the test system is PC9 cells. The experiment in a line: Senescence assessment. The settings on record: PC9, NGI-1 for 5 days; emission 575 nm; p<.05. The assay is classed as cell-based. The gist of the method: (§1)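 PC9 and A549 cells, untreated or given 10 μM test compound, were fixed in 70% ethanol and stained with DAPI for 30 min. Flow cytometry used 532 nm and 405 nm lasers; autofluorescence emission at 575 nm was read after DAPI gating; n = 4.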

Assay [2] has as its system PC9 cells. In words: Cell cycle distribution by flow cytometry, PC9. In kind it is cell-based. The settings on record: PC9, NGI-1 24 h; control 65%; p<.01. The essentials: (§2)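 Cells were treated with test compound (24 h stated for PC9 and A549). 1 × 10^6 cells were washed in ice-cold PBS, fixed overnight in ice-cold 70% ethanol at −20°C, then stained in Guava Cell Cycle Reagent for 30 min at room temperature. Analysis was on an LSRII cytometer, gating normal FSC/SSC and excluding doublets by FSC-A vs FSC-H. About 30,000 cells per run; mean of 3 independent assays; two-tailed t-tests.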
(In general: Flow cytometry measures light scatter and fluorescence of single cells or particles in a stream.)

Assay [3] has as its target STT3B (Homo sapiens, UniProt Q8TCJ2). In words: 35S metabolic labeling of SHBG glycosylation. In kind it is cell-based. The gist of the method:
(§3)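 HeLa cells transfected with pSAP or SHBG vectors, given 10 μM test compound and metabolically labelled with 35S. Glycoforms were scored and reported as the average number of glycans per sample, with endoglycosidase H-treated controls. Runs were compared with siRNA knockdown of STT3A or STT3B against non-coding siRNA. Dose-response was run on pSAP and SHBG expressed in HEK293 cells.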

Assay [4] concerns N-linked glycosylation in D54-ERLucT cells. The experiment in a line: D54-ERLucT cell based luciferase assay for inhibition of N-linked glycosylation. As to conditions: intact D54 ER-LucT cells in culture; maximum activation using 20 μM NGI-1; n=4.
For assay [5], the system named is EGFR. The experiment in a line: EGFR localization by surface biotinylation and confocal microscopy. In kind it is cell-based. The settings on record: H3255 cells, 10 μM NGI-1, 24 h; identical in HCC-827.
For assay [6], the system named is A549 cells. The experiment in a line: Senescence assessment, A549. In kind it is cell-based. As to conditions: A549, NGI-1 for 5 days. The gist of the method:
as §1

The test system of assay [7] is A549 cells. The experiment in a line: Apoptosis assessment, A549. In kind it is cell-based.
The test system of assay [8] is luciferase N-linked glycosylation in D54 ER-LucT cells. In words: Western blot of luciferase N-linked glycosylation in NGI-1 treated cell cultures. In kind it is cell-based. As to conditions: doses 25 times the estimated IC50; unlike tunicamycin.
The test system of assay [9] is H1581 cells. The experiment in a line: Cell cycle distribution by flow cytometry, H1581. The assay is classed as cell-based. As to conditions: H1581, NGI-1; control 55%; p<.05. The gist of the method: as §2
Assay [10] deals with OST. The assay is classed as biochemical. The settings on record: NGI-1 5 μM; streptolysin-O permeabilized CHO cells; QYT or NYT peptide. The gist of the method:
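CHO cells permeabilized with streptolysin-O, incubated with test compound and either control tripeptide Ac-Gln-Tyr-Thr-CONH2 or glycosylation acceptor Ac-Asn-Tyr-Thr-CONH2. Free glycans and cleaved N-linked glycans resolved by fluorophore-assisted carbohydrate electrophoresis; n=2 for each product.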

The subject of assay [11] is HCC-827 cells. In words: Cell cycle distribution by flow cytometry, HCC-827. In kind it is cell-based. The settings on record: HCC-827, NGI-1 24 h; control 50%; p<.01. The gist of the method: as §2
Assay [12] has as its system H1581 cell line. In words: MTT proliferation assay, H1581. As to conditions: H1581 (FGFR1-dependent), 10μM NGI-1, 5 d. In kind it is cell-based. The gist of the method: (§4)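 NSCLC cells (2×10^3 per well, triplicate wells) were grown in 10% serum medium with 10 μM test compound or 1 μM tunicamycin; medium and inhibitor were renewed every 48 h. MTT was added 4 h before reading absorbance at 570 nm on days 0, 3 and 5. Mean ± s.d., n = 3; two-tailed t-tests.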

Assay [13] relates to Integrin B1 (ITB1). The experiment in a line: ITB1 glycosylation and localization. The assay is classed as cell-based. As to conditions: 10μM NGI-1, 48 h; hypo-glycosylated ITB1 still at the cell surface. The gist of the method: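 H3255 cells were treated with 10 μM test compound for 48 h. Surface biotinylation: on ice, cells were labelled with 0.5 mg/ml Sulfo-NHS-SS-biotin in PBS for 60 min at 4°C, quenched with 100 mM glycine, lysed, and pulled down on streptavidin-agarose overnight at 4°C. Bound (surface) and unbound (intracellular) fractions were blotted on 7.5% SDS-PAGE. Confocal imaging used anti-β1-integrin at 1:500.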

The test system of assay [14] is FGFR1. In words: FGFR phosphorylation western blot in H1581 and H2444. In kind it is cell-based. The settings on record: H1581 and H2444 NSCLC cell lines, NGI-1. The essentials: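 H1581 and H2444 NSCLC cells were treated with test compound. Lysates were western blotted with anti-phospho-FGFR (Tyr653/654) at 1:3,000, and gel mobility was assessed.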
Assay [15] deals with EGFR. The experiment in a line: Western blot of EGFR N-linked glycosylation in lung adenocarcinoma cells. The assay is classed as cell-based. The settings on record: 10μM NGI-1, 24h; residual glycosylation remains. A general note: Immunoblotting shows a protein as a band on a membrane.
Assay [16] concerns A549 cells. In words: Cell cycle distribution by flow cytometry, A549. The assay is classed as cell-based. As to conditions: A549, NGI-1 24 h. The essentials:
as §2

Assay [17] relates to cyclin D1. The experiment in a line: Cyclin D1 mRNA and protein, A549. In kind it is cell-based, human. The settings on record: A549, NGI-1. The essentials:
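Cyclin D1 mRNA: A549 and PC9 cells were treated with test compound, total RNA purified and reverse transcribed, and qPCR run with SYBR Green normalised to GAPDH. Cycling was 95°C 10 min, then 40 cycles of 95°C 30 s, 55°C 15 s, 72°C 30 s. Triplicate PCRs; n = 4; two-tailed t-tests. Protein was assessed by western blot, n = 3.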

For assay [18], the system named is H2444 cells. In words: MTT proliferation assay, H2444. In kind it is cell-based. The settings on record: H2444 (FGFR amplified, not FGFR1-dependent), 10μM NGI-1, 5 d. The essentials: as §4
A general note: Tetrazolium dyes change colour on reduction, which living cells bring about.

The subject of assay [19] is LLO synthesis in CHO cells. The experiment in a line: FACE analysis of LLOs in wild type CHO cells. The assay is classed as cell-based. The settings on record: for effect on LLO synthesis: FACE. The essentials: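 Wild-type CHO cells were treated with test compound or tunicamycin. Lipid-linked oligosaccharides were analysed by fluorophore-assisted carbohydrate electrophoresis, with mature Glc3Man9 LLO as the size marker; n = 3.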

Assay [20] deals with p21. In words: p21 protein western blot, PC9. In kind it is cell-based. As to conditions: PC9, NGI-1.
Assay [21] addresses STT3A (Homo sapiens, UniProt P46977). In words: 35S metabolic labeling of pSAP glycosylation. The assay is classed as cell-based. The gist of the method: as §3
The subject of assay [22] is H2444 cells. In words: Cell cycle distribution by flow cytometry, H2444. As to conditions: H2444, NGI-1. The assay is classed as cell-based. The essentials: as §2
In assay [23] the test system is HCC-827. The experiment in a line: Proliferation assay, HCC-827. The settings on record: HCC-827 (EGFR KD mutation), NGI-1. In kind it is cell-based.
The test system of assay [24] is A549 cell line. In words: MTT proliferation assay, A549. The assay is classed as cell-based. The gist of the method:
as §4

Assay [25] deals with H3225. The experiment in a line: Proliferation assay, H3225. In kind it is cell-based. As to conditions: H3225 (EGFR KD mutation), NGI-1.
Assay [26] relates to PC9 cells. In words: MTT proliferation assay, PC9. The assay is classed as cell-based. The gist of the method: as §4
Assay [27] deals with KD mutant EGFR. The experiment in a line: EGFR phosphorylation western blot in PC9 cells. The settings on record: 10μM NGI-1, 1 day. The assay is classed as cell-based. The essentials:
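PC9 cells (with A549 for comparison) were treated with 10 μM test compound for 24 h. Lysates were western blotted for EGFR phospho-Y1173, and glycoform gel-mobility shifts were noted.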

Assay [28] concerns GRP78/BiP. The experiment in a line: ER stress response, GRP78/BiP protein expression. In kind it is cell-based. The settings on record: PC9 and A549 cell lines, NGI-1.
Assay [29] relates to OST. In words: Cell free pSAP glycosylation with canine pancreas microsomes. In kind it is biochemical. The settings on record: in vitro translation of pSAP mRNA, 60 min.
Assay [30] has as its system H3225. In words: Cell cycle distribution by flow cytometry, H3225. In kind it is cell-based. As to conditions: H3225, NGI-1 24 h; control 55%; p<.05. The essentials:
as §2

For assay [31], the system named is PC9 cells. In words: Apoptosis assessment, PC9. In kind it is cell-based.
Setting [32] is: HeLa cells, 10 μM, NGI-1 omitted during pulse labeling interval (20 minutes).

Sequence of STT3A (P46977 whole entry): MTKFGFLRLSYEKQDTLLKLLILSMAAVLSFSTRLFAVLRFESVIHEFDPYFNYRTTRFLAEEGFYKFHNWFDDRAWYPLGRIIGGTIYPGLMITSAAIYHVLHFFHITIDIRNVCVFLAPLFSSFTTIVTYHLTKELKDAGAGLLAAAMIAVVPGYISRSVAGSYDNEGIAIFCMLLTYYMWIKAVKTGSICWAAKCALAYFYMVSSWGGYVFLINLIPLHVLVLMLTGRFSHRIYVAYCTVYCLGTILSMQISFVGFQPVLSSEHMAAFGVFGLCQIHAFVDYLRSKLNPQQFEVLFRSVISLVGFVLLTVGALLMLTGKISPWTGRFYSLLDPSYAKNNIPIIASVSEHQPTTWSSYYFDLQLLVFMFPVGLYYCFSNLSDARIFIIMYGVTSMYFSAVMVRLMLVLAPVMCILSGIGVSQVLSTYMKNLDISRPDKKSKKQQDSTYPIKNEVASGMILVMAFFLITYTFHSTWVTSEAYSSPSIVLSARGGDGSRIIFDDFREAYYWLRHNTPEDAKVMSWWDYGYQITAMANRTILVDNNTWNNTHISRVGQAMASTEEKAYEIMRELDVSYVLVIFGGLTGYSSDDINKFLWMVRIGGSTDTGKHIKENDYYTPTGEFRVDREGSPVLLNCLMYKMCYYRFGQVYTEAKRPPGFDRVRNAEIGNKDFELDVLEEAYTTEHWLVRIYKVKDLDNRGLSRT

As for `Cc1cnc(NC(=O)c2cc(S(=O)(=O)N(C)C)ccc2N2CCCC2)s1` [NGI-1], in [1], the “increased autofluorescence by flow cytometry” value is on record as 60.4% ± 7.5%. For the same molecule, the “cells in G1” value in assay [2] was 90%; in [9] it was 80%; in assay [11], 75%; in assay [30] it was 80%. Besides, the “reversibility of inhibition of site occupancy (STT3B specific sites)” value in assay [3] (setting [32]) is listed as “reversible”. Moreover, the “LLO transfer to STT3B dependent sites (SHBG)” value in [3] (dose response, HEK293 cells) is recorded as “completely blocks”. In assay [4], the “AC50 (equivalent to IC50), luciferase activity” value is 1100 nM. For the same molecule, the “EGFR trafficking / cellular localization” value in assay [5] is on record as “blocks EGFR trafficking to the cell surface”. In addition, the “hallmarks of senescence (autofluorescence, lipofuscin aggregates, morphology)” value in assay [6] is given as “none of these changes were detected”. Further, the induction of apoptosis result was “did not induce apoptosis” in [7] (A549, NGI-1 for 2 or 5 days) and “did not induce apoptosis” in assay [31] (PC9, NGI-1 for 2 or 5 days). In addition, the “extent of N-linked glycosylation inhibition” value in [8] was “did not completely abolish all N-linked glycosylation”. Besides, in assay [10], the “production of OST products (free glycans and N-glycans)” value is given as “substantially reduce the production of both OST products”. The effect on proliferation entry is “blocked proliferation” in assay [12]; “NGI-1 insensitive” in assay [18]; “sensitive” in assay [23]; “continued to proliferate” in [24] (A549 (KRAS G12S), 10μM NGI-1, MTT over 5 days); “sensitive” in assay [25]. For the same molecule, in assay [13], the ITB1 glycosylation result was “significantly reduced ITB1 glycosylation”. The “FGFR1 phosphorylation (Y653/654)” value in assay [14] is “blocked FGFR1 phosphorylation”. Further, the “EGFR N-linked glycosylation (molecular weight on SDS-PAGE)” value in assay [15] is listed as “blocked EGFR N-linked glycosylation”. Also, the cell cycle distribution entry in [16] was “did not significantly change”. The “cyclin D1 mRNA and protein levels” value in [17] is on record as “not significantly affected”. Moreover, the “effect on LLO synthesis” value in assay [19] was “did not impair LLO synthesis”. Moreover, the “increase of Glc3Man9GlcNAc2 LLO” value in assay [19] (p <.01) is 31%. Moreover, the “protein levels of p21” value in [20] is listed as “increase within 24 h”. The “reversibility of inhibition of site occupancy (STT3A specific sites)” value in assay [21] (setting [32]) is recorded as “reversible”. For the same molecule, the “glycosylation of STT3A dependent sites (pSAP)” value in [21] (dose response, HEK293 cells) is “less potent and incompletely blocks”. The G1 arrest entry in assay [22] is “not in H2444 cells”. Besides, the “reduction of cell proliferation” value in [26] (PC9, 10μM NGI-1, after 3 days, MTT, p <.001) is “more than 90%”. The “phosphorylation of KD mutant EGFR (Y1173)” value in assay [27] is reported as “blocked phosphorylation”. Further, in [28], the “ER stress response (GRP78/BiP protein expression)” value was “induced a similar ER stress response in both cell lines”. The “inhibition of pSAP N-linked glycosylation” value in [29] was “dose dependent inhibition”.
On to tunicamycin [reference compound], for which the induction of apoptosis entry in assay [7] (A549, tunicamycin treatment) is “apoptosis was activated”; in [31] (PC9, tunicamycin treatment), “apoptosis was activated”. Besides, the “effect on LLO synthesis” value in assay [19] is given as “blocked all LLO production”. The effect on proliferation entry is recorded as “immediately blocks proliferation” in [24] (A549, 1μM tunicamycin, MTT over 5 days) and “immediately blocks proliferation” in assay [26] (PC9, 1μM tunicamycin, MTT over 5 days).
